Some results are limits rather than exact numbers.

One experiment deals with Procathepsin L (Homo sapiens, UniProt P07711). Briefly: Inhibition of human cathepsin L. Summed up:
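Cathepsin L continuous progress-curve assay with Cbz-Phe-Arg-AMC at 5 µM; Kiapp corrected to zero substrate using Km 6.5 µM to give Kinac. Two independent runs, each in duplicate.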

Experiment [1] deals with T1, Falcipain 2 (Plasmodium falciparum) (UniProt Q9N6S8).
T1 sequence (whole entry): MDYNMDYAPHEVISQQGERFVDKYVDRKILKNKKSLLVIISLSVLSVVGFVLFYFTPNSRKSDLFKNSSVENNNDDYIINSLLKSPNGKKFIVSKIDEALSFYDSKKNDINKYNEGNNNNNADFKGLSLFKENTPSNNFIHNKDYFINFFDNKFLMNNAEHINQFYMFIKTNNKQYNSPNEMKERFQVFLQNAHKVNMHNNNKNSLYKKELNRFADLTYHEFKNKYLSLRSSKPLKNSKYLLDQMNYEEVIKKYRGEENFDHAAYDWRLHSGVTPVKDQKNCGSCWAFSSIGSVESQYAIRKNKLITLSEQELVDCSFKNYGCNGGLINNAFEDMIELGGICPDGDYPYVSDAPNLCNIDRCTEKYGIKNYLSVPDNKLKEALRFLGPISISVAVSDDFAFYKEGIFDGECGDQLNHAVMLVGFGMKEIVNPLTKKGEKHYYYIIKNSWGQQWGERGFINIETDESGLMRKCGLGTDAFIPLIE
As to the kind of experiment: (§1) Inhibition of Plasmodium falciparum recombinant falcipain-2. The method, boiled down: (§2)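 Recombinant FP-2 in 100 mM sodium acetate pH 5.5, 10 mM DTT; Cbz-Phe-Arg-AMC 32 µM, fluorescence (ex 365/em 460 nm) monitored continuously 20 min at room temperature. Seven inhibitor levels within 0–10 µM; kobs from progress-curve fits, hyperbolic fit gave kinac and Kiapp, corrected with Km 21.5 µM; k2nd = kinac/Kinac. Two independent runs, each in duplicate.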

The next experiment has as its target T2, Falcipain 2 (Plasmodium falciparum, UniProt Q9N6S8).
T2 sequence (Q9N6S8 whole entry): T1 sequence (whole entry)
Described as §1. The method, boiled down: as §2

A further experiment concerns the target Cathepsin B (Homo sapiens, UniProt P07858). Briefly: Inhibition of human cathepsin B. The method, boiled down: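 Cathepsin B continuous progress-curve assay with Cbz-Phe-Arg-AMC at 80 µM; Kiapp corrected to zero substrate using Km 150 µM to give Kinac. Two independent runs, each in duplicate.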
In a further experiment the test system is Plasmodium falciparum. As to the kind of experiment: Antiplasmodial activity against Plasmodium falciparum 3D7 after 72 hrs in Malstat assay. The settings on record: 3D7, 72 h. The experiment is classed as functional, organism-based. Summed up: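 Synchronized ring-stage P. falciparum 3D7 plated at 1% parasitemia with compounds (in DMSO) at 1 nM–100 µM; 0.5% v/v DMSO alone as negative control. Cultured in vitro 72 h, then viability read by Malstat assay (parasite lactate dehydrogenase activity); dose-dependent effect quantified.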

Turning to `COc1ccc(S(=O)(=O)/C=C/CNC(=O)CN2C(=O)C(COC(=O)Nc3ccc(Cl)cc3C(F)(F)F)N=C(c3ccccc3)c3ccccc32)cc1` (configuration not stated), the figures for the Ki at Procathepsin L, at Falcipain 2 and at Cathepsin B were 14 µM, 0.12 µM and 5.9 µM, respectively. In addition, the Kinact on Procathepsin L was 0.1 min⁻¹; in experiment [1], 0.031 min⁻¹; at Cathepsin B, 0.059 min⁻¹. Further, the IC50 at Falcipain 2 is 8 µM; in the experiment on Plasmodium falciparum, over 100 µM.
For the compound `CS(=O)(=O)/C=C/CNC(=O)CN1C(=O)[C@@H](COC(=O)Nc2ccc(Cl)cc2C(F)(F)F)N=C(c2ccccc2)c2ccccc21`, the Kinact in experiment [1] was determined as 0.059 min⁻¹; on Cathepsin B, 0.048 min⁻¹. Also, the IC50 on Falcipain 2 came to 8 µM; in the experiment with Plasmodium falciparum, 18.1 µM. Moreover, the Ki at Falcipain 2 is 0.37 µM; on Cathepsin B it was 11 µM.
As for `O=C(CN1C(=O)[C@@H](COC(=O)Nc2ccc(Cl)cc2C(F)(F)F)N=C(c2ccccc2)c2ccccc21)NC/C=C/S(=O)(=O)c1ccccc1`, the inhibition constant Ki on Procathepsin L worked out at 21.9 µM; on Falcipain 2 it was 0.14 µM; on Cathepsin B, 4.6 µM. Moreover, the Kinact at Procathepsin L was determined as 0.16 min⁻¹; in experiment [1], 0.033 min⁻¹; on Cathepsin B it was 0.047 min⁻¹. Moreover, the half-inhibitory concentration (IC50) at Falcipain 2 is 8 µM; in the experiment on Plasmodium falciparum, 23.1 µM.
As to `CCS(=O)(=O)/C=C/[C@H](CCc1ccccc1)NC(=O)CN1C(=O)[C@@H](COC(=O)Nc2ccc(Cl)cc2C(F)(F)F)N=C(c2ccccc2)c2ccccc21`, the Ki on Procathepsin L came to 13.5 µM; on Falcipain 2, 0.32 µM; at Cathepsin B, 4.4 µM. The Kinact was 0.1 min⁻¹ at Procathepsin L, 0.1 min⁻¹ in experiment [1] and 0.045 min⁻¹ at Cathepsin B. Further, the midpoint of inhibition with Plasmodium falciparum, the IC50, lay at 9.1 µM.
Regarding `CC(C)C[C@H](NC(=O)[C@H]1O[C@@H]1C(=O)O)C(=O)NCCCCN=C(N)N` [E-64], the Kinact in experiment [1] was 0.46 min⁻¹. Moreover, the Ki at Falcipain 2 stood at 0.29 µM. Further, it took 5.3 µM to reach half-maximal inhibition with Plasmodium falciparum (IC50).
`O=C(CN1C(=O)[C@@H](COC(=O)Nc2ccc(Cl)cc2C(F)(F)F)N=C(c2ccccc2)c2ccccc21)N[C@H](/C=C/S(=O)(=O)c1ccccc1)CCc1ccccc1`: the values for the Ki at Procathepsin L, at Falcipain 2 and on Cathepsin B were 7 µM, 0.6 µM and 3.1 µM, respectively. The Kinact is 0.12 min⁻¹ on Procathepsin L, 0.11 min⁻¹ in experiment [1] and 0.039 min⁻¹ on Cathepsin B. In the experiment with Plasmodium falciparum, half-maximal inhibition (IC50) was put at 9.2 µM.
For the compound `O=C(CN1C(=O)[C@@H](COC(=O)Nc2ccc(Cl)cc2C(F)(F)F)N=C(c2ccccc2)c2ccccc21)N[C@H]1CC(=O)OC1O` (some centres not stated), the IC50 at Falcipain 2 was 8 µM.
Take `CCS(=O)(=O)/C=C/CNC(=O)CN1C(=O)[C@@H](COC(=O)Nc2ccc(Cl)cc2C(F)(F)F)N=C(c2ccccc2)c2ccccc21`: the results for the Kinact (in experiment [1]; on Cathepsin B) were 0.027 min⁻¹ and 0.039 min⁻¹, respectively. Besides, the values for the IC50 at Falcipain 2 and in the experiment with Plasmodium falciparum were 8 µM and 56.6 µM, respectively. Also, the Ki at Falcipain 2 stood at 0.11 µM; on Cathepsin B, 4.3 µM.
Take `COc1ccc(S(=O)(=O)/C=C/[C@H](CCc2ccccc2)NC(=O)CN2C(=O)[C@@H](COC(=O)Nc3ccc(Cl)cc3C(F)(F)F)N=C(c3ccccc3)c3ccccc32)cc1`: the Kinact was 0.034 min⁻¹ in experiment [1] and 0.045 min⁻¹ on Cathepsin B. Besides, the Ki on Falcipain 2 came out at 0.053 µM; at Cathepsin B, 3.3 µM. This compound yielded a 50% inhibitory concentration (IC50) with Plasmodium falciparum of 59.6 µM.
As for `CS(=O)(=O)/C=C/[C@H](CCc1ccccc1)NC(=O)CN1C(=O)[C@@H](COC(=O)Nc2ccc(Cl)cc2C(F)(F)F)N=C(c2ccccc2)c2ccccc21`, the Kinact is 0.16 min⁻¹ in experiment [1] and 0.064 min⁻¹ on Cathepsin B. The IC50 was 8 µM on Falcipain 2 and 55.4 µM in the experiment with Plasmodium falciparum. The Ki turned out to be 0.39 µM at Falcipain 2 and 14.5 µM on Cathepsin B.

The values above are taken from ChEMBL document CHEMBL1141590, “Development of peptidomimetics with a vinyl sulfone warhead as irreversible falcipain-2 inhibitors” (J Med Chem, 2008).
